Data set [1] addresses Vascular endothelial growth factor receptor 2 (Homo sapiens, UniProt P35968). The experiment in a line: Inhibition of VEGFR2.
The test system of the next data set is HCT-116. The experiment in a line: Antiproliferative activity against human HCT116 cells. The format is cell-based.
Data set [2] concerns HUVEC. The experiment in a line: Selectivity ratio of IC50 for human HCT116 cells to IC50 for HUVEC cells.
Data set [3] deals with Calu-6. The experiment in a line: Antiangiogenic activity in human Calu6 cells xenografted in BALB/c mouse assessed as microvessel density reduction at 300 mg/kg, po after 11 days by immunohistochemical staining method. In kind it is functional. More on the design: scale not given: the % may be the effect or the level left. In outline:
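Female Balb/c nude mice given Calu-6 cells s.c. in the flank, 5.0×10⁶ cells per mouse. Dosing was oral, once daily for 11 days, starting once tumors reached 150 mm³. Tumors taken 24 h after the last dose and frozen-sectioned from the mid-portion. Vessels stained with anti-mouse CD31 and counted by image analysis. Density decrease expressed against control.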

Data set [4] is described as follows: Clearance in mouse liver microsome at 5 uM after 60 mins by LC-MS/MS analysis. The format is ADME. The following applies: liver microsomes, read-out: CLH. The procedure, abridged: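 Test compound at 5 µM incubated with mouse liver microsomes, 1.0 mg protein/mL, in 50 mM potassium phosphate pH 7.4 at 37 °C. Started by adding NADPH generating system (glucose 6-phosphate 3.2 mM, β-NADP 2.6 mM, MgCl2 6.5 mM). Substrate depletion measured against internal standard. Intrinsic clearance is the first-order decay constant normalized to protein.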

In data set [5] the test system is HUVEC. The experiment in a line: Antiangiogenic activity in HUVEC assessed as inhibition of VEGF-induced cell proliferation after 4 days. In kind it is functional, cell-based. The note with it: Homo sapiens, 96 h. In outline: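 HUVECs maintained in RPMI1640 with 10% FCS, 50 μg/mL heparin and ECGS, then seeded at 3000 cells/well in RPMI1640 with 5% FCS and 20 ng/mL VEGF, with compound at serially diluted concentrations. Incubated at 37 °C, 5% CO₂. Read-out is Cell Counting Kit-8, absorbance at 450 nm. Inhibition = (1−T/C)×100 against untreated control.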

The subject of data set [6] is Calu-6. The experiment in a line: Antitumor activity against human Calu6 cells xenografted in BALB/c mouse assessed as tumor growth inhibition at 600 mg/kg, po for 11 days relative to control. The format is functional. The note with it: Calu-6, 264 h, read-out: TGI. The procedure, abridged: (§1)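 Calu-6 cells in Hanks' balanced salt solution implanted s.c. in the flank of female Balb/c nude mice, 5.0×10⁶ per mouse. Oral dosing once daily for 11 days, starting at tumor volume 150 mm³. Volume = 1/2 × long × short². Tumor growth inhibition taken from change in volume of the treated group against change in controls.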
(A xenograft is tissue or cells of one species grown in another, often human tumour cells in immunodeficient mice.)

The test system of data set [7] is Calu-6. The experiment in a line: Antitumor activity against human Calu6 cells xenografted in BALB/c mouse assessed as tumor growth inhibition at 300 mg/kg, po for 11 days relative to control. In kind it is functional. The note with it: Calu-6, 264 h, read-out: TGI. In outline: as §1
Data set [8] can be described thus: Solubility of the compound in fasted state simulated intestinal fluid at 10 mM after 2 hrs by HPLC-UV analysis. In kind it is physicochemical. The procedure, abridged: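 Triplicate samples made from 10 mM DMSO stocks. DMSO evaporated (1 h), residue dissolved in FaSSIF and shaken 2 h. Solutions filtered, filtrate analysed by UV or HPLC-UV against a four-point calibration curve from the stocks. Result in µg/mL.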

Data set [9] in a line: Lipophilicity, log D of the compound at pH 7. The note with it: buffer. In kind it is physicochemical.
Data set [10] relates to Calu-6. The experiment in a line: Antitumor activity against human Calu6 cells xenografted in BALB/c mouse assessed as tumor growth inhibition at 80 mg/kg, po qd for 11 days. The format is functional, organism-based. More on the design: dose 80 mg/kg. In outline: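 Female Balb/c nude mice carried s.c. flank Calu-6 xenografts, 5.0×10⁶ cells in Hanks' solution. At 200 mm³, mice were randomized into 4 groups (n = 5): vehicle, 150 mg/kg, sunitinib 80 mg/kg, or both. Each group dosed orally once daily for 11 days. Volume = 1/2 × long × short². Inhibition from volume change against control.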

A short description of data set [11]: Toxicity in human Calu6 cells xenografted po dosed BALB/c mouse assessed as body weight change administered qd for 11 days. The following applies: in vivo.
[12] abbreviates: dose 600 mg/kg, in the assay text read “600 mg/kg” for “300 mg/kg”.

Converted amounts (≈) assume the structure as drawn. The source made the active and inactive calls. The calls are words filed in the database; no cut-off is given here.

Here are results for four compounds from ChEMBL document CHEMBL1949587 (Bioorg Med Chem, 2012).

Chain of Vascular endothelial growth factor receptor 2 (P35968 whole entry): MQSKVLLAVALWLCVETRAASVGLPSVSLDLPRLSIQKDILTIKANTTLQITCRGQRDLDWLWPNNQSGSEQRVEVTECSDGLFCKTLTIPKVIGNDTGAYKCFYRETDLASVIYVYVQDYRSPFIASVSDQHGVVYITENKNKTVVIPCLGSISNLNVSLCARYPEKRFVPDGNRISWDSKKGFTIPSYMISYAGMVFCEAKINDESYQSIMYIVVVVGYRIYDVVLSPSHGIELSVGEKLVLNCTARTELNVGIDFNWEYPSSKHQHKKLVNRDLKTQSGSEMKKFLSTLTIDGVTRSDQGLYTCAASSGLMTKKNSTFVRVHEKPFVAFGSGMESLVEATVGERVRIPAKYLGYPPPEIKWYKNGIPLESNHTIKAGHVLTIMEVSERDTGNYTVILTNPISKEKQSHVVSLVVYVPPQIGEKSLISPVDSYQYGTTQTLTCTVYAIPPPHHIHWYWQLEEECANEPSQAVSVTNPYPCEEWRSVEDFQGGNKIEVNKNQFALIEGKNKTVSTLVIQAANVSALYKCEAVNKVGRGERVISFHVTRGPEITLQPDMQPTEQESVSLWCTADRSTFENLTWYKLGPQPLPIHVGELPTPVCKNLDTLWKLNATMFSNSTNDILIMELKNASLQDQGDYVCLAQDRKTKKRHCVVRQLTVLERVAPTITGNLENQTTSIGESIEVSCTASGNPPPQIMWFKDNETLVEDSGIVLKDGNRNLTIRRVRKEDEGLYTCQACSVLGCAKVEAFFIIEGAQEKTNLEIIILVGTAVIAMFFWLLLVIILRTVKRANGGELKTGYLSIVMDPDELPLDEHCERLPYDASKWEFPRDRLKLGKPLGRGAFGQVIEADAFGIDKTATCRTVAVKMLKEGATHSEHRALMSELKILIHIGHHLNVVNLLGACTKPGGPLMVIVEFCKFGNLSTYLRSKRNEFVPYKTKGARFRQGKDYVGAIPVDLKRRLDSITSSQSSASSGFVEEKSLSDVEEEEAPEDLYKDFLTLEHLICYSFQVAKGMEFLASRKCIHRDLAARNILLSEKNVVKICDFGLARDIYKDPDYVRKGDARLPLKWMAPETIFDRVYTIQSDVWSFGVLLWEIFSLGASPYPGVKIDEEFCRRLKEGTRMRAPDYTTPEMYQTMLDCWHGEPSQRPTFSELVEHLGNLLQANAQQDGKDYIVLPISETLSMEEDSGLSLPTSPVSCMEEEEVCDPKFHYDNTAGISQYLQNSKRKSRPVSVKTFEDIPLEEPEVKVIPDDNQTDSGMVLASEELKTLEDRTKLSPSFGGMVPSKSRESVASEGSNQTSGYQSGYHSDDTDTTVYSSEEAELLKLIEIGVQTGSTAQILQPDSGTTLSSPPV

In the case of `COc1ccc(C(N)=O)cc1COc1ccc(Cl)c(C)c1`, the IC50 was above 50 µM in [1], above 50 µM in the data set with HCT-116 and 0.64 µM in the data set on HUVEC [5]. Also, the “Ratio IC50” value in the data set with HUVEC [2] is reported as above 78. In addition, in the data set with Calu-6 [3] (setting [12]), the Activity was determined as 0%. Further, the microsomal CLint at 5 µM in data set [4] came to 414 µL/min/mg. The inhibition in vivo at 600 mg/kg in the data set with Calu-6 [6] stood at 14%.
On to `COc1ccc(C(N)=O)cc1/C=C/c1ccc(Cl)cc1`, for which the IC50 in data set [1] was above 50 µM; in the data set on HCT-116, 7.1 µM; with HUVEC [5] it was 0.087 µM. Further, the inhibition in vivo at 300 mg/kg in the data set on Calu-6 [7] was found to be 71%. The “Ratio IC50” value in the data set with HUVEC [2] worked out at 82. Further, the Activity in the data set on Calu-6 [3] (dose 300 mg/kg) came to 60%. For the same compound, in data set [8], the solubility at 2 h, 10000 µM was 16 µg/mL (≈ 55.6 µM). For the same compound, in data set [4], the microsomal CLint at 5 µM came out at 110 µL/min/mg. Also, the logD in [9] is 4.
Turning to `CCN(CC)CCNC(=O)c1c(C)[nH]c(/C=C2\C(=O)Nc3ccc(F)cc32)c1C` [SUNITINIB], the TGI result in the data set with Calu-6 [10] was “Active”. For the same compound, the MTD at 264 h in data set [11] stood at 80 mg/kg.
In the case of `COc1ccc(C(N)=O)cc1COc1ccc(Cl)cc1`, the IC50 in data set [1] was above 50 µM; with HCT-116, above 50 µM; in the data set with HUVEC [5], 0.66 µM. The “Ratio IC50” value with HUVEC [2] is above 75. In addition, the Activity with Calu-6 [3] (setting [12]) was determined as 27%. The microsomal CLint at 5 µM in data set [4] is 97 µL/min/mg. In addition, in the data set with Calu-6 [6], the inhibition in vivo at 600 mg/kg stood at 62%.

By IC50 is commonly meant the point on the concentration scale where inhibition reaches its midpoint. In general, solubility refers to the concentration that dissolves in the medium under given conditions. As usually defined, the logD is lipophilicity at a set pH, counting ionised and neutral species.
